Compounds with a hit are over-represented: about 2.1% of the library has one in this group of screens.
Cneo AK release: Cryptococcus neoformans cell lysis inducers, primary screen, AK release luminescence, single concentration. AID 651654, 2012. lysis activity, % at 15 µM. actives 0.2% (n = 360,000). C. neoformans lysis, adenylate kinase release luminescence, 4 h; normalised: neutral wells 0, clomiphene wells 100;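 active = mean lysis activity across replicates of at least 80%, whatever share of replicates individually reach that level; inactive = mean lysis activity below 80%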
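read-out = cell lysis signal | test system = log-phase Cryptococcus neoformans yeast cells | input = cells at 5 × 10^6 per mL | medium = fresh YPD growth medium | signal = luminescent adenylate kinase detection reagent | timing = 4 h at 37 °C static, read 1 h later | dosing = single dose | controls = Clomiphene as positive lysis control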
Statin myotox sup: suppressors of statin myotoxicity in C2C12 myotubes, primary screen, cell-based, single point, plate reader; C2C12 myotubes + simvastatin, ATP luminescence, 48 h; scaled: DMSO 0, geranylgeraniol control 100; rescue of ATP level, % at 7.49 µM; actives 0.78% (n = 330,000);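 active = mean ATP rescue above about 67%, or every replicate alone reaching that limit, limit read from the data, passing the limit was not always enough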;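 also: myotubes were challenged with 10 µM simvastatin during compound exposure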
DENV2 CPE rescue: inhibitors of DENV2 cytopathic effect, primary screen, cell-based, plate reader, single concentration. DENV2-infected cells, cytopathic effect rescue. CPE inhibition, % at 9.99 µM. actives 1.7% (n = 350,000); in the data active = CPE inhibition above about 20%, passing the limit was not always enough; tested in BHK-21 cells;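 also: 0% = median of neutral control wells and 100% = median of positive control wells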
Xi reactivation: activators of inactive X chromosome reactivation, primary screen, imaging, XiGFP fibroblasts, GFP high-content imaging, set 2; XiGFP mouse fibroblasts, % GFP-positive cells imaging, 3 d; cells co-treated with 5-aza-dC sensitizer; scaled so ellipticine positive control = 100%; activation, % at 7.58 µM; actives 0.055% (n = 360,000); AID 743238, 2013;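 active = mean normalized replicate activation at least 10% and every replicate at or above 10%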;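 also: 0% = median of on-plate neutral control wells and 100% = ellipticine 6 µM median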
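System: SV40-immortalized XiGFP fibroblast cells, line 68-5-11 / Incubation: 3-day compound exposure, then 15 min fixation at room temperature / Compound: single concentration per compound, delivered by pin transfer / Buffer or medium: DMEM plus 5-aza-dC sensitizer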
Starred values were filed as active, the others as inactive; ? = inconclusive; . = not tested or not shown; ! = not active in a repeat.

SMILES | Cneo AK release | Statin myotox sup | DENV2 CPE rescue | Xi reactivation
CCCNC(=O)[C@@H]1[C@@H](CO)[C@@H]2Cn3c(ccc(-c4ccccc4OC)c3=O)[C@H]1N2C(=O)NCCC | -7 | -16 | 2 | 0
CCOC(=O)CN(C(=O)CNC(=O)c1ccco1)C(C(=O)NC1CCCCC1)c1cccs1 (stereo unspecified) | -1 | 124* | . | .
C[C@@H]1CN([C@@H](C)CO)C(=O)c2cc(-c3ccccc3)cnc2O[C@@H]1CN(C)Cc1ccc(C(=O)O)cc1 | -1 | -1 | -1 | 0
CC(C)NC(=O)N(C)C[C@@H]1Oc2ccc(NC(=O)CCC(F)(F)F)cc2C(=O)N([C@@H](C)CO)C[C@H]1C | 0 | 3 | -12 | -1
O=S(=O)(Nc1nc2ccccc2[nH]1)c1ccc(Cl)cc1 | 0 | 7 | . | .
Cc1noc(C)c1NC(=O)Nc1cccc2c1O[C@H](CN(C)S(=O)(=O)c1ccc(F)cc1)[C@H](C)CN([C@@H](C)CO)C2=O | -7 | 14 | 7 | 0
N#C[C@H]1[C@H](c2ccc(-c3cccc(F)c3)cc2)[C@@H](CO)N1c1nc(-c2ccccc2)cs1 | . | . | 38* | 0
Cc1nc(-c2cccc(S(=O)(=O)N3CC(C)OC(C)C3)c2)cs1 (stereo unspecified) | -4 | 115* | . | .
C=CCN=C(NC#N)SCc1ccccc1 | -1 | 40 | . | .
COc1ccccc1NC(=O)N[C@@H]1C=C[C@@H](CC(=O)NCc2ccc(Cl)c(Cl)c2)O[C@@H]1CO | . | . | -7 | 0
O=C(c1ccco1)N1N=C(c2cccs2)CC1c1ccco1 (stereo unspecified) | . | 34 | 3 | 0
CC(C(=O)NCC1CCCO1)n1cccc1C(=O)c1ccccc1 (stereo unspecified) | 6 | 107* | . | .
C[C@H]1CCCCO[C@@H](CN(C)C(=O)Nc2ccc3c(c2)OCO3)[C@@H](C)CN([C@@H](C)CO)C(=O)c2cc(NS(C)(=O)=O)ccc2O1 | 2 | . | 12 | 0
CN(C)Cc1cn(CC[C@@H]2CC[C@@H](NC(=O)Nc3ccccc3F)[C@H](CO)O2)nn1 | 0 | -1 | 0 | 1
CN1CCC(=O)N([C@H](COc2ccccc2)Cc2ccccc2)CC1 | 0 | -1 | 20* | 0
N#C[C@@H]1[C@H](c2ccc(C#CC3CCCC3)cc2)[C@@H](CO)N1S(=O)(=O)c1ccccc1 | 8 | 9 | 50* | 0
CC(C)[C@H](NC(=O)c1ccc(Cl)c(Cl)c1)C(=O)N1CCC[C@H]1C(=O)NCCc1ccccc1Cl | . | . | 23* | 0
COc1ccc(CN(C)C[C@@H]2Oc3ccc(NS(C)(=O)=O)cc3CC(=O)N([C@@H](C)CO)C[C@@H]2C)cc1 | . | -20 | . | -1
O=C(C1CCCC1)N1[C@@H](CO)[C@@H]2c3ccccc3NC[C@@H]21 | -2 | -15 | . | 0
O=C(C[C@@H]1C=C[C@@H](NC(=O)c2cccc(F)c2)[C@H](CO)O1)NCCN1CCCC1 | 95* | 13 | -5 | -1
C[C@@H]1CN([C@H](C)CO)C(=O)c2cc(C#C[C@@H](C)O)cnc2O[C@@H]1CN(C)C(=O)Cc1ccncc1 | 3 | 6 | -7 | 0
CCC(=O)Nc1ccc2c(c1)C(=O)N(C)C[C@H](OC)[C@@H](C)CN(C(C)=O)[C@@H](C)CO2 | 0 | 2 | 54* | 0
CCC(=O)/C=C1/Sc2ccccc2N1CC | 27 | 112* | . | .
C[C@@H]1CN([C@@H](C)CO)C(=O)c2cccc(NS(=O)(=O)c3cn(C)cn3)c2O[C@H]1CN(C)CC1CCCCC1 | 52 | -24 | 33* | -1
Cc1noc(C)c1NC(=O)Nc1ccc2c(c1)CC(=O)N([C@H](C)CO)C[C@@H](C)[C@H](CN(C)S(=O)(=O)c1c(C)noc1C)O2 | 0 | 17 | -13 | 0
SMILES | Cneo AK release | Statin myotox sup | DENV2 CPE rescue | Xi reactivation
CCOc1cc(/C=C2/C(=O)N(c3ccccc3)N=C2C)ccc1OC(=O)c1ccco1 | -2 | -4 | . | .
COc1ccc(C(C(=O)NC2CCCC2)N2CCc3ccccc32)cc1 (stereo unspecified) | -3 | 10 | 57* | 0
O=S(=O)(c1ccccc1)N1CCCCN2[C@H](C1)[C@@H](c1ccc(-c3ccccc3F)cc1)[C@@H]2CO | 4 | -4 | . | .
CN1C(=O)c2cc(NC(=O)Cc3cccs3)ccc2OC[C@@H]2O[C@H](CC(=O)NCC3CCCCC3)CC[C@H]21 | 38 | -80 | 132* | 0
COc1cccc(/C=C/C(=O)NCCc2ccc(OC)c(OC)c2)c1 | . | . | 99* | 0
O=C(CN1CCN(c2cccc(C(F)(F)F)c2)CC1)N(C1CC1)C1CCS(=O)(=O)C1 (stereo unspecified) | 0 | 0 | 3 | 1
COc1ccccc1NC(=O)N1CC(=O)N2[C@H](C1)[C@H](c1ccc(C#Cc3ccc(F)cc3)cc1)[C@@H]2CO | . | . | 5 | 0
O=C(/C=C/Nc1ccccc1)c1ccc(Cl)cc1Cl | -4 | 22 | -3 | 0
C[C@H](CO)N1C[C@H](C)[C@@H](CN(C)Cc2ccc3c(c2)OCO3)Oc2ccc(N(C)C)cc2C1=O | 0 | 24 | 23* | 0
COc1ccccc1NC(=O)N[C@@H]1CC[C@@H](CCNS(=O)(=O)c2ccc(F)cc2)O[C@H]1CO | 52 | -4 | -6 | 0
COCC(=O)N(C)C[C@H]1Oc2cc(-c3ccncc3)ccc2S(=O)(=O)N([C@H](C)CO)C[C@H]1C | 0 | 6 | 74* | -1
C[C@H]1CCCCO[C@@H](CN(C)C(=O)Nc2ccc3c(c2)OCO3)[C@@H](C)CN([C@@H](C)CO)C(=O)c2cc(NS(=O)(=O)c3cccs3)ccc2O1 | 1 | 84* | ? | 0
COc1ccc(NC(=O)Nc2ccc3c(c2)C(=O)N([C@@H](C)CO)C[C@@H](C)[C@H](CN(C)Cc2ccccc2)O3)cc1 | 2 | -36 | -5 | 0
C[C@@H]1CN([C@@H](C)CO)C(=O)c2cc(NC(=O)C3CC3)ccc2O[C@H]1CN(C)Cc1ccc2c(c1)OCO2 | 101* | -27 | -11 | 0
O=S(=O)(c1ccccc1)N1[C@@H]2CNC[C@H]1C2c1ccc(-c2ccccc2)cc1 (stereo partly specified) | . | . | 68* | 0
O=C(C[C@@H]1C[C@@H]2c3cc(NC(=O)NC4CCCCC4)ccc3O[C@@H]2[C@@H](CO)O1)NCCc1ccccc1 | . | . | 6 | 0
CCC(C)Sc1cccc(-c2nc3ccc(C)cn3c2NC2CCCCC2)c1 (stereo unspecified) | 3 | -39 | 60*! | 0
Cc1noc(C)c1S(=O)(=O)Nc1ccc2c(c1)CC(=O)N([C@H](C)CO)C[C@@H](C)[C@@H](CN(C)Cc1ccc(C(F)(F)F)cc1)O2 | -4 | 83* | 6 | 1
CCC(=O)Nc1ccc2c(c1)OC[C@H](C)N(C(=O)C1CC1)C[C@@H](C)[C@H](OC)CN(C)C2=O | -2 | 2 | -5 | 0
Nc1c(Cl)cc(Cl)cc1C(=O)OCC(=O)NC1CC1 | 0 | 70* | . | .
CCC(=O)Nc1ccc2c(c1)C(=O)N(C)C[C@@H](OC)[C@H](C)CN(C(C)=O)[C@@H](C)CO2 | . | . | 29* | 0
